We go through 15 compounds from ChEMBL document CHEMBL3871272, “Systemic optimization and structural evaluation of quinoline derivatives as transthyretin amyloidogenesis inhibitors” (Eur J Med Chem, 2016).

Calls of active or inactive are those of the source. The rule behind the calls is not given here. Bounds are passed on as bounds.

Usually Tmax stands for the time from dosing to the highest level. As usually defined, the AUC(0-inf) is the area under the concentration-time curve extrapolated to infinity. The IC50 is the concentration that gives 50% inhibition. By AUC(0-t) is commonly meant the area under the concentration-time curve up to a stated or last time point. By Cmax is commonly meant the maximum level reached in the sampled fluid or tissue. Broadly, the bioavailability is the share of a dose that reaches the circulation, judged against a reference dose that is usually intravenous. As a reminder, the clearance is the rate of elimination divided by the concentration. By inhibition is commonly meant the relative decrease from the control value, in per cent.

Data set [1] can be described thus: Tmax in Sprague-Dawley rat at 5 mg/kg, po administered as single dose via oral gavage by HPLC/MS/MS method. The note with it: in vivo. The data set is classed as ADME, organism-based. In outline: (§1)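 Five overnight-fasted male SD rats received a single 5 mg/kg dose by gavage needle. Dosing solution 2.5 mg/mL in 10% DMSO, 40% PEG400, 50% saline. Plasma concentration-time profiles were obtained, and parameters were calculated for each animal and then averaged.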

The target in data set [2] is T1, Transthyretin (Homo sapiens, UniProt P02766). As to the kind of experiment: Inhibition of wild type TTR (unknown origin) assessed as inhibition of acid-mediated amyloidogenesis by measuring fibril formation at 7.2 uM preincubated with enzyme followed by amyloidogenesis stimulation by adjusting pH to 4.4 measured after 72 hrs relative to control. On the set-up: scale not given: the % may be the effect or the level left. In outline: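 WT-TTR (3.6 µM, physiological level) was preincubated with inhibitor at 7.2 or 3.6 µM. The pH was then adjusted to 4.4 to trigger fibril formation, 37 °C, 72 h. Fibrils were expressed relative to untreated WT-TTR set at 100%.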

The nature of data set [3]: AUC (0 to infinity) in Sprague-Dawley rat at 2 mg/kg, iv administered as single dose by HPLC/MS/MS method. On the set-up: dose 2 mg/kg, time infinity, route intravenous. The data set is classed as ADME, organism-based. The note with it: in vivo. In outline:
(§2)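 Male Sprague-Dawley rats, fasted overnight, 4 animals. Single 2 mg/kg IV dose via tail vein, given as a 1 mg/mL solution in 10% DMSO, 40% PEG400 and 50% saline. Plasma was processed by vigorous mixing and centrifugation at 12,000 g for 10 min, with an internal standard added, then analysed by RP-HPLC. Parameters were calculated for each animal and averaged.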

A short description of data set [4]: Terminal half life in Sprague-Dawley rat at 2 mg/kg, iv administered as single dose by HPLC/MS/MS method. The note with it: in vivo, read-out: beta t1/2 (converted). The data set is classed as ADME, organism-based. In outline: (§3)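 Male SD rats, fasted overnight, four animals, single tail-vein IV dose of 2 mg/kg. Dosing solution 1 mg/mL in 10% DMSO, 40% PEG400, 50% saline. Plasma concentrations were measured over time. Parameters were calculated per animal and averaged.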

Data set [5] deals with T1, Transthyretin. As to the kind of experiment: Inhibition of wild type TTR (unknown origin) assessed as inhibition of acid-mediated amyloidogenesis by measuring fibril formation preincubated with enzyme followed by amyloidogenesis stimulation by adjusting pH to 4.4 measured after 72 hrs relative to control.
The nature of data set [6]: AUC (0 to t) in Sprague-Dawley rat at 2 mg/kg, iv administered as single dose by HPLC/MS/MS method. The data set is classed as ADME, organism-based. The note with it: in vivo. In outline: as §2
Data set [7] in a line: AUC (0 to infinity) in Sprague-Dawley rat at 5 mg/kg, po administered as single dose via oral gavage by HPLC/MS/MS method. As to conditions: in vivo. The data set is classed as ADME, organism-based. A digest of the protocol: (§4)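 Male Sprague-Dawley rats, fasted overnight, 5 animals. Single 5 mg/kg oral dose by gavage needle, given as a 2.5 mg/mL solution in 10% DMSO, 40% PEG400 and 50% saline. Plasma was processed by mixing and centrifugation at 12,000 g for 10 min, with an internal standard added, then analysed by RP-HPLC. Parameters were calculated for each animal and averaged.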

Data set [8] is described as follows: AUC (0 to t) in Sprague-Dawley rat at 5 mg/kg, po administered as single dose via oral gavage by HPLC/MS/MS method. The data set is classed as ADME, organism-based. As to conditions: in vivo. In outline:
as §4

Data set [9] can be described thus: Terminal half life in Sprague-Dawley rat at 5 mg/kg, po administered as single dose via oral gavage by HPLC/MS/MS method. It is filed as ADME, organism-based. As to conditions: in vivo, read-out: beta t1/2 (converted). A digest of the protocol:
as §1

The nature of data set [10]: Cmax in Sprague-Dawley rat at 2 mg/kg, iv administered as single dose by HPLC/MS/MS method. It is filed as ADME, organism-based. Set-up: dose 2 mg/kg, route intravenous. The note with it: in vivo. A digest of the protocol: as §3
Data set [11] is described as follows: Oral bioavailability in Sprague-Dawley rat at 5 mg/kg administered as single dose by HPLC/MS/MS method. It is filed as ADME, organism-based. As to conditions: in vivo. A digest of the protocol: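 Bioavailability was taken from dose-normalized AUC0-∞ after oral (5 mg/kg, gavage, n=5) versus IV (2 mg/kg, tail vein, n=4) dosing in fasted male SD rats. Vehicle: 10% DMSO, 40% PEG400, 50% saline.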

The nature of data set [12]: Cmax in Sprague-Dawley rat at 5 mg/kg, po administered as single dose via oral gavage by HPLC/MS/MS method. The data set is classed as ADME, organism-based. As to conditions: in vivo. A digest of the protocol:
as §1

Data set [13] is described as follows: Plasma clearance in Sprague-Dawley rat at 2 mg/kg, iv administered as single dose by HPLC/MS/MS method. The data set is classed as ADME, organism-based. In outline: as §3
Data set [14] can be described thus: Tmax in Sprague-Dawley rat at 2 mg/kg, iv administered as single dose by HPLC/MS/MS method. The data set is classed as ADME, organism-based. The note with it: in vivo. In outline:
as §3

Data set [15] in a line: Volume of distribution at steady state distribution in Sprague-Dawley rat at 2 mg/kg, iv administered as single dose by HPLC/MS/MS method. It is filed as ADME, organism-based. As to conditions: in vivo, read-out: Vdss. In outline: as §3
In data set [16] the target is T1, Transthyretin. Put plainly: Inhibition of wild type TTR (unknown origin) assessed as inhibition of acid-mediated amyloidogenesis by measuring fibril formation at 3.6 uM preincubated with enzyme followed by amyloidogenesis stimulation by adjusting pH to 4.4 measured after 72 hrs relative to control. On the set-up: scale not given: the % may be the effect or the level left. In outline:
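WT-TTR (3.6 μM, physiological concentration) preincubated with inhibitor (3.6 or 7.2 μM), then fibril formation triggered by adjusting pH to 4.4; incubated 37 °C, 72 h. Fibril formation expressed as percent of untreated WT-TTR (100%).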

Data set [17] relates to Transthyretin (Homo sapiens), P02766 [V50M]. Put plainly: Inhibition of TTR V30M mutant (unknown origin) assessed as inhibition of acid-mediated amyloidogenesis by measuring fibril formation at 3.6 uM preincubated with enzyme followed by amyloidogenesis stimulation by adjusting pH to 4.4 measured after 72 hrs relative to control. On the set-up: scale not given: the % may be the effect or the level left. In outline:
(§5)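 V30M-TTR (3.6 μM) preincubated with inhibitor (3.6 or 7.2 μM), then fibril formation triggered by adjusting pH to 4.4; incubated 37 °C, 72 h. Fibril formation expressed as percent of untreated V30M-TTR (100%).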

In data set [18] the target is T1, Transthyretin. Put plainly: Inhibition of wild type TTR (unknown origin) assessed as inhibition of acid-mediated amyloidogenesis by measuring reduction in fibril formation at 3.6 uM preincubated with enzyme followed by amyloidogenesis stimulation by adjusting pH to 4.4 measured up to 120 hrs relative to control. A digest of the protocol:
(§6)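 Time-course version of the acid-mediated fibril formation assay: inhibitor at a concentration equal to the TTR tetramer (3.6 μM), preincubated with TTR, then acidified to pH 4.4. Fibril formation followed over 120 h instead of at a fixed 72 h, relative to untreated TTR.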

In data set [19] the test system is Transthyretin (Homo sapiens), P02766 [V50M]. As to the kind of experiment: Inhibition of TTR V30M mutant (unknown origin) assessed as inhibition of acid-mediated amyloidogenesis by measuring fibril formation at 7.2 uM preincubated with enzyme followed by amyloidogenesis stimulation by adjusting pH to 4.4 measured after 72 hrs relative to control. Set-up: scale not given: the % may be the effect or the level left. In outline:
as §5

For data set [20], the target named is Transthyretin (Homo sapiens, UniProt P02766, V50M). As to the kind of experiment: Inhibition of TTR V30M mutant (unknown origin) assessed as inhibition of acid-mediated amyloidogenesis by measuring fibril formation preincubated with enzyme followed by amyloidogenesis stimulation by adjusting pH to 4.4 measured after 72 hrs relative to control.
Data set [21] has as its system Transthyretin (Homo sapiens), P02766 [V50M]. As to the kind of experiment: Inhibition of TTR V30M mutant (unknown origin) assessed as inhibition of acid-mediated amyloidogenesis by measuring reduction in fibril formation at 3.6 uM preincubated with enzyme followed by amyloidogenesis stimulation by adjusting pH to 4.4 measured up to 120 hrs relative to control. In outline: as §6

In the case of `Cc1cc(C#Cc2ccc3cc(N)ccc3n2)cc(C)c1O`, the values for the Tmax in [1] and in data set [14] were 2.45 h and 4.98 min, respectively. Moreover, the values for the Activity in [2] and in data set [16] were 4.8% and 17.9%, respectively. The AUC(0-inf) stood at 1350 ng·h/mL in data set [3] and 232 ng·h/mL in data set [7]. Moreover, the half-life is 2.71 h in data set [4] and 1.59 h in data set [9]. In addition, in [5], the IC50 worked out at 1.9 µM. The AUC(0-t) in [6] came to 1330 ng·h/mL; in data set [8], 226 ng·h/mL. The Cmax in data set [10] was 3110 ng/mL; in [12], 138 ng/mL. Moreover, in data set [11], the bioavailability worked out at 6.89%. The compound further gave a clearance in data set [13] of 25.1 mL/min/kg. In [15], the Vd worked out at 1.48 L/kg.

As for `CCc1cc(C#Cc2ccc3ccccc3n2)ccc1O`, the Activity in data set [2] was 99%.

As for `CC(C)c1cc(C#Cc2ccc3ccccc3n2)ccc1O`, in data set [2], the Activity amounted to 97.3%.

Regarding `Cc1cc(/C=C/c2cc3ccccc3nc2Cl)cc(C)c1O`, the values for the Activity in data set [2] and in [16] were 2.3% and 33.2%, respectively.

On to `Cc1cc(/C=C/c2ccc3cc(N)ccc3n2)cc(C)c1O`, for which the Activity came to 26.8% in data set [2] and 51.3% in data set [16].

Take `COc1ccc2nc(C#Cc3cc(C)c(O)c(C)c3)ccc2c1`: in [2], the Activity came to 22.1%.

With `Oc1ccc(C#Cc2ccc3ccccc3n2)cc1`, the Activity in [2] was 73.9%.

Take `Cc1cc(C#Cc2ccc3cc(O)ccc3n2)cc(C)c1O`: the values for the Activity in data set [2] and in data set [16] were 9.6% and 32.1%, respectively. For the same compound, the IC50 in data set [5] was 2.59 µM.

As for `Cc1cc(/C=C/c2ccc3cc([N+](=O)[O-])ccc3n2)cc(C)c1O`, the Activity in data set [2] is 92.9%.

Consider `Cc1cc(C#Cc2ccc3ccccc3n2)cc(C)c1O`, for which the Activity worked out at 10.2% in [2] and 25.6% in [16]. For the same compound, the IC50 in data set [5] is 2.18 µM.

With `CCc1cc(C#Cc2ccc3ccccc3n2)cc(CC)c1O`, the Activity in [2] amounted to 93.4%.

As to `O=C(O)c1ccc2nc(-c3cc(Cl)cc(Cl)c3)oc2c1`, the Activity in data set [2] is 1%; in [17] it was 17%; in data set [19], 3.2%; in data set [16] it was 14.8%. Also, the inhibition result in [18] was “Active”.

With `Cc1cc(/C=C/c2cc3ccc(O)cc3nc2Cl)cc(C)c1O`, the Tmax in [1] amounted to 0.598 h; in data set [14], 4.98 min. In addition, the Activity in data set [2] was 0.9%; in data set [17], 16.6%; in data set [19], 5%; in [16] it was 17.7%. Besides, the AUC(0-inf) was determined as 4590 ng·h/mL in [3] and 3120 ng·h/mL in data set [7]. The half-life in data set [4] is 2.75 h; in [9], 3.36 h. The results for the half-maximal inhibitory concentration (IC50) in data set [5] and in [20] were 1.49 µM and 1.63 µM, respectively. The results for the AUC(0-t) in [6] and in data set [8] were 4510 ng·h/mL and 2840 ng·h/mL, respectively. For the same compound, the inhibition was 7 to 23% in [18] and over 80% in [21]. Also, the Cmax in data set [10] worked out at 2380 ng/mL; in data set [12], 665 ng/mL. In addition, the bioavailability in [11] was found to be 27.2%. The compound further gave a clearance in data set [13] of 7.34 mL/min/kg. Moreover, the Vd in data set [15] was determined as 1.13 L/kg.

For the compound `Cc1cc(C#Cc2ccc3cc([N+](=O)[O-])ccc3n2)cc(C)c1O`, the Activity is 3.6% in [2] and 20.9% in [16]. In addition, the IC50 in data set [5] amounted to 2.06 µM.

On to `Cc1cc(/C=C/c2ccc3ccccc3n2)cc(C)c1O`, for which the Activity in [2] was 26.3%.
